A short description of series [1]: Cytotoxicity against human Fa2N-4 cells after 24 hrs by ATP-lite 1-step assay. Format: cell-based. Conditions: fa2n-4, 24 h, read-out: LC50 (the source's name).
A short description of series [2]: Metabolic stability in human liver microsomes measured at 1 uM after 1 hr at pH 7.4 by LC-MS/MS analysis. Format: ADME. Conditions: read-out: Stability. The gist of the method:
(§1)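 Stability of each analogue was reported as % of compound remaining. For liver microsomes this was after 1 hr, with runs with and without NADPH. For plasma this was after 3 hrs in plasma mixed 1:1 with 1× PBS, pH 7.4. Both human and mouse matrices were used.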

The nature of series [3]: Plasma protein binding in mouse at 1 uM by LC-MS analysis. Format: ADME, cell-free. Conditions: read-out: PPB (converted). The gist of the method: (§2)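 Read-out was % of compound bound in human or mouse plasma, each tested at 1 µM and 10 µM.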
The nature of series [4]: Metabolic stability in mouse plasma assessed as compound remaining at 1 x pH7.4 PBS measured at 3 hrs by LC-MS/MS analysis. Format: ADME, cell-free. Conditions: pH 7.4, read-out: Stability. The gist of the method: as §1
Series [5] can be described thus: Aqueous solubility of the compound in pH 6.2 pION buffer by UV kinetic solubility method. Format: physicochemical. The gist of the method: (§3)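 Kinetic solubility in pION's buffer at pH 5.0, 6.2 or 7.4, reported in µg/ml. Part of an in vitro ADME panel.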
Series [6] can be described thus: Aqueous solubility of the compound in pH 5 pION buffer by UV kinetic solubility method. Format: physicochemical. A digest of the protocol:
as §3

A short description of series [7]: Plasma protein binding in human at 10 uM by LC-MS analysis. Format: ADME, cell-free. Conditions: read-out: PPB (converted). A digest of the protocol:
as §2

Series [8] in a line: Plasma protein binding in mouse at 10 uM by LC-MS analysis. Format: ADME, cell-free. Conditions: read-out: PPB (converted). The gist of the method: as §2
A short description of series [9]: Permeability of the compound at donor pH 5.0 and acceptor pH 7.4 by PAMPA. Format: ADME. A digest of the protocol:
(§4)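 PAMPA with the acceptor compartment at pH 7.4 and the donor at pH 5.0, 6.2 or 7.4. Permeability reported as ×10^-6 cm/s. Part of an in vitro ADME panel.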

The nature of series [10]: Metabolic stability in human plasma assessed as compound remaining at 1 x pH7.4 PBS measured at 3 hrs by LC-MS/MS analysis. Format: ADME, cell-free. Conditions: pH 7.4, read-out: Stability. The gist of the method:
as §1

Series [11] can be described thus: Metabolic stability in mouse plasma assessed as compound remaining at 1:1 1 x pH7.4 PBS measured at 3 hrs by LC-MS/MS analysis. Format: ADME, cell-free. Conditions: pH 7.4, read-out: Stability. A digest of the protocol:
as §1

Series [12] in a line: Metabolic stability in human plasma assessed as compound remaining at 1:1 1 x pH7.4 PBS measured at 3 hrs by LC-MS/MS analysis. Format: ADME, cell-free. Conditions: pH 7.4, read-out: Stability. The gist of the method: as §1
The nature of series [13]: Metabolic stability in mouse liver microsomes measured at 1 uM after 1 hr at pH 7.4 by LC-MS/MS analysis. Format: ADME. Conditions: read-out: Stability. A digest of the protocol:
as §1
(Microsomes from liver hold many membrane-bound enzymes, among them those of drug oxidation.)

Series [14] is described as follows: Aqueous solubility of the compound in pH 7.4 pION buffer by UV kinetic solubility method. Format: physicochemical. A digest of the protocol:
as §3

Series [15] is described as follows: Permeability of the compound at donor pH 7.4 and acceptor pH 7.4 by PAMPA. Format: ADME. A digest of the protocol:
as §4
(In general: In PAMPA a lipid-coated filter parts donor from acceptor wells.)

A short description of series [16]: Permeability of the compound at donor pH 6.2 and acceptor pH 7.4 by PAMPA. Format: ADME. The gist of the method: as §4
The target of series [17] is T1, Phosphomannomutase 2 (Homo sapiens, UniProt O15305).
T1 sequence (O15305 whole entry): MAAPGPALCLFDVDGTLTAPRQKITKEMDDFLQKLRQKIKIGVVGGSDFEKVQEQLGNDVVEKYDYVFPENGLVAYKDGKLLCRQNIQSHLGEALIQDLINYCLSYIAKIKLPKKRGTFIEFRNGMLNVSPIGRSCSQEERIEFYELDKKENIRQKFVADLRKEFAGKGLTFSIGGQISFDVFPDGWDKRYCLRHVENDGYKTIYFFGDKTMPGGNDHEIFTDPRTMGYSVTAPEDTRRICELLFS
The experiment in a line: Inhibition of PMM2 (unknown origin).

For series [18], the target named is T2, Phosphoethanolamine/phosphocholine phosphatase (Homo sapiens, UniProt Q8TCT1).
T2 sequence (Q8TCT1 whole entry): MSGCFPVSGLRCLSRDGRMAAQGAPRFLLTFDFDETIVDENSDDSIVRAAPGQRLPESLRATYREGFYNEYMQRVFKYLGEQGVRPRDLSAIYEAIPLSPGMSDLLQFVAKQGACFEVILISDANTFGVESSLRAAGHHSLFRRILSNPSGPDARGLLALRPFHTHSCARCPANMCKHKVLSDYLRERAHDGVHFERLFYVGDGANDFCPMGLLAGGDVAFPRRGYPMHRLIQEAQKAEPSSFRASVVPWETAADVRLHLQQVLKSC
The series is described as follows: Inhibition of PHOSPHO1 phosphoethanolamine activity (unknown origin) assessed as amount of inorganic phosphate release after 30 mins.

In series [19] the target is T3, Mannose-6-phosphate isomerase (Homo sapiens, UniProt P34949).
T3 sequence (P34949 whole entry): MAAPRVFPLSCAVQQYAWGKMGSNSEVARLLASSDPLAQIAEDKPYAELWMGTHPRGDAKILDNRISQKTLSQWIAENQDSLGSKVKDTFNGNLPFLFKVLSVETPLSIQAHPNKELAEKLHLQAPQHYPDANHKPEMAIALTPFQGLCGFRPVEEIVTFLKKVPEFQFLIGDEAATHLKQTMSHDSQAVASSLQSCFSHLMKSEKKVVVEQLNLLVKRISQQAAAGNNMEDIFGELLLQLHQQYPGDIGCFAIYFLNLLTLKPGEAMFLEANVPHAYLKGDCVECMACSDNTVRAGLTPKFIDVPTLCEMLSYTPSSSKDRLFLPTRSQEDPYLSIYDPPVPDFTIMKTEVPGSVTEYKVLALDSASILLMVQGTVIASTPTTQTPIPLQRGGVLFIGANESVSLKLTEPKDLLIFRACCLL
The experiment in a line: Inhibition of phosphomannose isomerase (unknown origin).

Series [20] in a line: Plasma protein binding in human at 1 uM by LC-MS analysis. Format: ADME, cell-free. Conditions: read-out: PPB (converted). A digest of the protocol:
as §2

Series [21] in a line: Metabolic stability in mouse liver microsomes measured at 1 uM after 1 hr at pH 7.4 by LC-MS/MS analysis in absence of NADPH. Format: ADME. Conditions: read-out: Stability. A digest of the protocol: as §1
A short description of series [22]: Metabolic stability in human liver microsomes measured at 1 uM after 1 hr at pH 7.4 by LC-MS/MS analysis in absence of NADPH. Format: ADME. Conditions: read-out: Stability. The gist of the method: as §1

Structures are written as SMILES. In brackets after ≈: the same amount, converted by molar mass.

The term solubility (kinetic) denotes solubility judged after dilution from a stock solution rather than from solid. `CN(C)S(=O)(=O)c1cccc(-n2sc3ccccc3c2=O)c1`: the CC50 in series [1] is > 50 µM. The results for the remaining at 1 h, 1 µM in [2] and in series [13] were 72.4% and 100%, respectively. Besides, the fraction unbound at 1 µM in series [3] is 0.644. Further, the remaining at 3 h in series [4] came to 65.3%; in series [10], 11.4%; in [11], 40%; in series [12], 32.3%. The values for the kinetic solubility in series [5], in series [6] and in series [14] were 24.6 µg/mL (≈ 73.6 µM), 23.4 µg/mL (≈ 70 µM) and 23.8 µg/mL (≈ 71.2 µM), respectively. Moreover, the values for the fraction unbound at 10 µM in series [7] and in series [8] were 0.435 and 0.659, respectively. Further, the permeability was determined as 781 ×10⁻⁶ cm/s in series [9], 777 ×10⁻⁶ cm/s in series [15] and 817 ×10⁻⁶ cm/s in series [16].

The term IC50 denotes the point on the concentration scale where inhibition reaches its midpoint. As to `Cc1cccc(-n2sc3cc(F)ccc3c2=O)c1C`, the IC50 was > 20 µM in series [17], 4.7 µM in series [18] and 9.9 µM in [19].

For `Cc1ccc(C)c(-n2sc3cc(F)ccc3c2=O)c1`, the IC50 in series [18] came to 3.3 µM.

In the case of `COc1ccc(-n2sc3cc(F)ccc3c2=O)cc1`, the IC50 is > 10 µM in series [17] and 6.7 µM in series [18].

For the molecule `COC(=O)c1cccc(-n2sc3ccccc3c2=O)c1`, the CC50 in series [1] was > 50 µM. Also, the remaining at 1 h, 1 µM came to 72.4% in series [2], 44.6% in [21], 31.5% in series [22] and 45.9% in [13]. The fraction unbound at 1 µM in series [3] was 0.52; in [20], 0.588. For the same molecule, the remaining at 3 h in [4] was determined as 59.6%; in [10] it was 15.4%; in series [11], 55.2%; in series [12] it was 49.3%. In addition, the kinetic solubility in [5] came out at 18.9 µg/mL (≈ 66.2 µM); in [6], 12.6 µg/mL (≈ 44.2 µM); in series [14], 20.8 µg/mL (≈ 72.9 µM). Further, the fraction unbound at 10 µM is 0.427 in series [7] and 0.624 in [8]. For the same molecule, the permeability turned out to be 1294 ×10⁻⁶ cm/s in [9], 1300 ×10⁻⁶ cm/s in [15] and 1231 ×10⁻⁶ cm/s in series [16]. For the same molecule, in series [17], the IC50 was 12 µM.

With `O=c1c2ccccc2sn1-c1ccc(F)c(Cl)c1`, the results for the IC50 in series [17] and in [19] were > 100 µM and > 50 µM, respectively.

For the molecule `Cc1ccc(-n2sc3ccccc3c2=O)cc1S(=O)(=O)N1CCCCC1`, in series [17], the IC50 turned out to be 11 µM.

On to `O=c1c2ccc(F)cc2sn1-c1ccc(F)cc1`, for which the IC50 in series [17] was > 50 µM; in series [18] it was > 10 µM; in series [19] it was 3.6 µM.

Regarding `O=c1c2ccccc2sn1-c1cccc(Cl)c1`, the IC50 in series [17] is > 30 µM.

For `CCOC(=O)c1ccc(-n2sc3ccccc3c2=O)cc1`, the half-maximal inhibitory concentration (IC50) in series [17] was > 50 µM; in series [19], 23 µM.

As for `O=c1c2ccccc2sn1-c1cc(S(=O)(=O)N2CCOCC2)ccc1N1CCCC1`, the IC50 in [18] is 7.5 µM.

`Cc1cccc(-n2sc3ccccc3c2=O)c1`: the IC50 in [17] is > 20 µM.

On to `CN(C)c1ccc(-n2sc3ccccc3c2=O)cc1`, for which the IC50 in series [17] is > 30 µM; in [19], 8.4 µM.

As for `Cc1ccc(-n2sc3ccccc3c2=O)cc1`, the half-inhibitory concentration (IC50) in series [17] is > 30 µM; in [18], 1.3 µM; in series [19], 3.9 µM.

Consider `O=c1c2ccccc2sn1-c1ccc(Cl)c(S(=O)(=O)N2CCOCC2)c1`, for which, in series [17], the IC50 is 63 µM.

In the case of `O=c1c2ccc(F)cc2sn1-c1ccccc1`, the figures for the IC50 in series [17], in [18] and in [19] were > 50 µM, 0.79 µM and 1.3 µM, respectively.

As to `O=c1c2ccccc2sn1-c1ccc(F)cc1`, the results for the IC50 in [17] and in series [19] were > 20 µM and 3.4 µM, respectively.

Take `O=C(O)c1cccc(-n2sc3ccccc3c2=O)c1`: the CC50 in series [1] is > 50 µM. The remaining at 1 h, 1 µM in series [2] and in series [13] was 100% throughout. In series [3], the fraction unbound at 1 µM is 0.812. The remaining at 3 h in series [4] was 100%; in series [10] it was 50.2%; in series [11], 71.2%; in [12], 55.5%. Besides, the kinetic solubility in series [5], in series [6] and in [14] was > 27 µg/mL throughout. Besides, the fraction unbound at 10 µM in series [7] is 0.406; in series [8], 0.699. The values for the permeability in series [9], in series [15] and in series [16] were 157 ×10⁻⁶ cm/s, < 4.4 ×10⁻⁶ cm/s and 18 ×10⁻⁶ cm/s, respectively.

`Cc1ccc(C)c(-n2sc3ccccc3c2=O)c1`: the IC50 was > 20 µM in [17] and 4 µM in series [18].

For `CCN(CC)S(=O)(=O)c1cccc(-n2sc3ccccc3c2=O)c1`, the results for the IC50 in [17] and in [19] were > 100 µM and > 50 µM, respectively.

As to `O=c1c2ccccc2sn1-c1cc(S(=O)(=O)N2CCOCC2)ccc1N1CCOCC1`, the IC50 in [18] is 1.2 µM.

The values are drawn from ChEMBL document CHEMBL3351720, “Design, synthesis and evaluation of benzoisothiazolones as selective inhibitors of PHOSPHO1” (Bioorg Med Chem Lett, 2014).
